Results published in ChEMBL document CHEMBL3217420, “Design, synthesis and initial biological evaluation of a novel pladienolide analog scaffold” (Medchemcomm, 2011).
Calls of active or inactive are those of the source. No cut-off for these calls is given here.

How the values were obtained:
Assay type in all cases: functional, cell-based
[1] = system: SK-MEL-2; experiment: Cytotoxicity in human SK-MEL-2 cells assessed as growth inhibition after 72 hrs by XTT assay; details: SK-MEL-2, 72 h
In short: (§1)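 XTT assay after 72 h continuous compound exposure. IC50 is the concentration that inhibits growth to 50% of the DMSO vehicle-treated control. It was calculated by sigmoidal fitting of dose-response curves. Values are mean ± standard error of 3 independent experiments.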

[2] = system: SK-MEL-2; experiment: Modulation of MDM2 mRNA splicing in human SK-MEL-2 cells assessed as formation of two spliced MDM2 mRNA variants at 10 to 100 uM after 6 hrs by blotting assay
In short: (§2)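 SK-MEL-2 melanoma cells were exposed to DMSO vehicle or to the designated compound concentrations for 6 hours. MDM2 mRNA was then examined for the properly spliced form and for alternatively spliced variant forms.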

[3] = system: SK-MEL-2; experiment: Modulation of MDM2 mRNA splicing in human SK-MEL-2 cells assessed as increase in properly spliced MDM2 mRNA at 10 to 100 uM after 6 hrs by blotting assay; in short: as §2
[4] = system: PC-3; experiment: Cytotoxicity in human PC3 cells assessed as growth inhibition after 72 hrs by XTT assay; details: PC-3, 72 h; in short: as §1
[5] = system: SK-MEL-2; experiment: Modulation of MDM2 mRNA splicing in human SK-MEL-2 cells assessed as formation of two spliced MDM2 mRNA variants at 100 uM after 6 hrs by blotting assay; in short: as §2
[6] = system: MCF7; experiment: Cytotoxicity in human MCF7 cells assessed as growth inhibition after 72 hrs by XTT assay; details: MCF7, 72 h; in short: as §1
[7] = system: MOLT-4; experiment: Cytotoxicity in human MOLT4 cells assessed as growth inhibition after 72 hrs by XTT assay; details: MOLT-4, 72 h; in short: as §1
[8] = system: NCI-H226; experiment: Cytotoxicity in human NCI-H226 cells assessed as growth inhibition after 72 hrs by XTT assay; details: NCI-H226, 72 h; in short: as §1
[9] = system: SK-MEL-2; experiment: Modulation of MDM2 mRNA splicing in human SK-MEL-2 cells assessed as increase in properly spliced MDM2 mRNA at 10 to 25 uM after 6 hrs by blotting assay; in short: as §2
[10] = Cytotoxicity in human JeKo1 cells assessed as growth inhibition after 72 hrs by XTT assay; details: JeKo-1, 72 h; in short: as §1
[11] = system: SK-MEL-2; experiment: Modulation of MDM2 mRNA splicing in human SK-MEL-2 cells assessed as increase in properly spliced MDM2 mRNA at 1 uM after 6 hrs by blotting assay; in short: as §2
[12] = system: SK-MEL-2; experiment: Modulation of MDM2 mRNA splicing in human SK-MEL-2 cells assessed as formation of two spliced MDM2 mRNA variants at 10 uM after 6 hrs by blotting assay; in short: as §2

SMILES | IC50 [1] | Activity [2] | Activity [3] | IC50 [4] | Activity [5] | IC50 [6] | IC50 [7] | IC50 [8] | Activity [9] | IC50 [10] | Activity [11] | Activity [12]
COc1ccc(COC/C=C(\C)[C@@H]2C/C=C/[C@H](OC(C)=O)[C@](C)(O)CCCCC(=O)O2)cc1 | > 20 µM | inactive | Active |  |  |  |  |  |  |  |  | 
CC(=O)O[C@H]1/C=C/C[C@@H](/C(C)=C/C=C/CC[C@H]2O[C@@H]2C[C@H](C)O[Si](C)(C)C(C)(C)C)OC(=O)CCCC[C@@]1(C)O | 10.7 µM |  |  | 18 µM | Active | 19.2 µM | 15.5 µM | > 20 µM | Active | 11.6 µM |  | 
CC(=O)O[C@H]1/C=C/C[C@@H](/C(C)=C/C=C/CC[C@H]2O[C@@H]2C[C@H](C)O)OC(=O)CCCC[C@@]1(C)O (mixture of isomers) | > 20 µM |  |  | > 20 µM |  |  |  |  |  | > 20 µM |  | 
CC(=O)O[C@@H](C)/C=C\C(=O)N[C@H]1CC[C@@H](C/C=C(C)/C=C/[C@H]2OC(C)(C)C[C@@]3(CO3)[C@@H]2O)CC1 | 0.39 µM |  |  | 2.02 µM |  | 0.72 µM | 0.18 µM | > 10 µM |  | 0.11 µM |  | 
CC(/C=C/[C@H]1OC(C)(C)C[C@@]2(CO2)[C@@H]1O)=C\C[C@H]1OC[C@@H](NC(=O)/C=C\[C@H](C)OC(=O)C(C)C)CO1 | 0.7 µM |  |  | 4.16 µM |  | 1.69 µM | 0.66 µM | > 10 µM |  | 0.29 µM | Active | Active
